{"source": "paper PMC2917810", "about": "(Chemical biology & drug design, 2008)", "key": {"[1]": {"target": "T1, RGS4Δ51N (Homo sapiens, UniProt P49798)", "T1 sequence (P49798 52-205 limits assumed)": "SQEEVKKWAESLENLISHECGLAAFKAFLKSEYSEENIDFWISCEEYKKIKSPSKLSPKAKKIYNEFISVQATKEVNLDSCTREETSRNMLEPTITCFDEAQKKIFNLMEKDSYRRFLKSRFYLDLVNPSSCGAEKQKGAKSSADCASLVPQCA", "experiment": "Single turnover RGS-stimulated Gαo GTPase", "format": "biochemical", "conditions": "for inhibition of RGS4 activity (rate of RGS stimulated Gαo GTP hydrolysis): purified proteins, mean ± S.E.M., n ≥3, SEM; for activity on RGS4 GAP activity: single turnover GAP assay, RGS4Δ51N 75–125 nM", "procedure,_shortened": "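Single-turnover GTP hydrolysis by purified rat His6-Gαo with γ[32P]GTP, stimulated by human MBP-His6-RGS4Δ51N (75–125 nM). Soluble disulfide-cyclized peptides (≥95% pure) were tested at 50 μM, or lower where solubility limited. Rates came from time courses, reported as percent decrease in the RGS-stimulated rate; IC50 estimated from these single-concentration inhibitions. Mean ± S.E.M., n ≥3; t-test.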"}, "[2]": {"system": "RGS7box", "experiment": "Single turnover GAP assay, RGS7", "format": "biochemical, human", "conditions": "RGS7box 500 nM", "procedure,_shortened": "(§1)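 Single-turnover GTP hydrolysis by purified rat His6-Gαo with γ[32P]GTP, with or without RGS. The RGS proteins were human MBP-His6 constructs, purified on amylose then Ni-NTA: full-length RGS16 at 1.5 μM, RGS19Δ11C at 200 nM, and the RGS7 RGS domain (nucleotides 915–1359) at 500 nM. Test peptides were soluble, cyclized, and ≥95% pure.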"}, "[3]": {"system": "RGS16", "experiment": "Single turnover GAP assay, RGS16", "format": "biochemical, human", "conditions": "RGS16 1.5 μM", "procedure,_shortened": "as §1"}, "[4]": {"experiment": "Solubility and aggregation of soluble peptides", "format": "physicochemical"}, "[5]": {"system": "RGS4", "conditions": "membrane based steady state GTPase assay; cited from earlier work"}, "[6]": {"system": "RGS4Δ51N-Alexa Fluor 532", "experiment": "FACScan flow cytometry binding of bead-bound peptides", "parameters": "species or system human", "conditions": "peptides on beads, 25 nM RGS4Δ51N-Alexa Fluor 532", "procedure,_shortened": "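Hit peptides resynthesized and disulfide-cyclized on 20 μm TentaGel beads; about 5 × 10^3 beads per sample (at most 5 nmoles peptide) washed, then incubated with RGS4Δ51N-Alexa Fluor 532 for at least 15 min at room temperature, protected from light. FACScan gated on acetylated TentaGel control beads, no compensation; their signal subtracted as background. Duplicates; one-way ANOVA with Bonferroni post-test.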"}, "[7]": {"system": "RGS4", "conditions": "cited from earlier work"}}, "note": "Read-outs that look alike come from different tables or passages of the source. Positions of bridges follow the written chain, without caps; N, C: chain ends. Residues, ends and D or L forms follow the SMILES beside them.", "data": [{"compound": "4nd: free N-terminal, disulfide bridged version of hit 4 (H-KVCMGGCT-NH2; disulfide 3-7; SMILES CSCC[C@@H]1NC(=O)[C@@H](NC(=O)[C@@H](NC(=O)[C@@H](N)CCCCN)C(C)C)CSSC[C@@H](C(=O)N[C@H](C(N)=O)[C@@H](C)O)NC(=O)CNC(=O)CNC1=O)", "values": [{"measurement": "inhibition of RGS4 activity (rate of RGS stimulated Gαo GTP hydrolysis)", "setting": "[1]; 50 μM peptide in solution", "value": "33 ± 16", "unit": "%"}]}, {"compound": "2nl: free N-terminal linear version of peptide 2 (H-GTCFGTCW-NH2; cysteine pairing not given here)", "values": [{"measurement": "activity on RGS4 GAP activity", "setting": "[1]", "value": "inactive"}]}, {"compound": "CC(=O)NCC(=O)N[C@H](C(=O)N[C@H]1CSSC[C@@H](C(=O)N[C@@H](Cc2c[nH]c3ccccc23)C(N)=O)NC(=O)[C@H]([C@@H](C)O)NC(=O)CNC(=O)[C@H](Cc2ccccc2)NC1=O)[C@@H](C)O", "note": "[2ad, Ac-Gly-Thr-c[Cys-Phe-Gly-Thr-Cys]-Trp-NH2, S-S] (Ac-GTCFGTCW-NH2; disulfide 3-7)", "values": [{"measurement": "IC50", "setting": "[1]", "value": "~50", "unit": "µM"}, {"measurement": "inhibition of RGS4 activity (rate of RGS stimulated Gαo GTP hydrolysis)", "setting": "[1]; 25 μM peptide (limited by solubility)", "value": "30 ± 12", "unit": "%"}, {"measurement": "activity against RGS7", "setting": "[2]", "value": "inactive"}, {"measurement": "activity against RGS16", "setting": "[3]", "value": "inactive"}, {"measurement": "solubility", "setting": "[4]", "value": "limited by solubility"}]}, {"compound": "14nd: free N-terminal, disulfide bridged version of hit 14 (H-KHCYGFCK-NH2; disulfide 3-7; SMILES NCCCC[C@H](NC(=O)[C@@H]1CSSC[C@H](NC(=O)[C@H](Cc2c[nH]cn2)NC(=O)[C@@H](N)CCCCN)C(=O)N[C@@H](Cc2ccc(O)cc2)C(=O)NCC(=O)N[C@@H](Cc2ccccc2)C(=O)N1)C(N)=O)", "values": [{"measurement": "solubility", "setting": "[4]; could not be tested at 50 μM in GAP assay, solubility verified by HPLC", "value": "limited by solubility"}]}, {"compound": "Ac-Val-Lys-c[Cys-Thr-Gly-Ile-Cys]-Glu-NH2, S-S (disulfide) [YJ34, reference compound]", "values": [{"measurement": "solubility", "setting": "[4]", "value": "limited by solubility"}, {"measurement": "IC50", "setting": "[5]", "value": 26, "unit": "µM"}]}, {"compound": "KVc[CMGGC]T-NH2, S-S (disulfide) [compound 4]", "values": [{"measurement": "binding to RGS4Δ51N in FACScan assay", "setting": "[6]", "value": "bound RGS4 so well"}, {"measurement": "activity on RGS4 GAP activity", "setting": "[1]", "value": "little effect"}]}, {"compound": "Ac-Val-Lys-[Cys-Thr-Gly-Phe-Cys]-Glu-NH2, S-S (disulfide) [peptide 20 in Roof et al]", "values": [{"measurement": "inhibited RGS4 GAP activity", "setting": "[7]; at 100 μM", "value": "~40", "unit": "%"}]}, {"compound": "2al: acetylated linear version of peptide 2 (Ac-GTCFGTCW-NH2; cysteine pairing not given here)", "values": [{"measurement": "activity on RGS4 GAP activity", "setting": "[1]", "value": "inactive"}]}, {"compound": "C[C@@H](O)[C@@H]1NC(=O)CNC(=O)[C@H](Cc2ccccc2)NC(=O)[C@@H](NC(=O)[C@@H](NC(=O)CN)[C@@H](C)O)CSSC[C@@H](C(=O)N[C@@H](Cc2c[nH]c3ccccc23)C(N)=O)NC1=O", "note": "[2nd, Gly-Thr-c[Cys-Phe-Gly-Thr-Cys]-Trp-NH2, S-S] (H-GTCFGTCW-NH2; disulfide 3-7)", "values": [{"measurement": "IC50", "setting": "[1]", "value": "~50", "unit": "µM"}, {"measurement": "inhibition of RGS4 activity (rate of RGS stimulated Gαo GTP hydrolysis)", "setting": "[1]; 50 μM peptide in solution", "value": "48 ± 7", "unit": "%"}, {"measurement": "activity against RGS7", "setting": "[2]", "value": "inactive"}, {"measurement": "activity against RGS16", "setting": "[3]", "value": "inactive"}]}, {"compound": "1nd: free N-terminal, disulfide bridged version of hit 1 (H-YNCQGECE-NH2; disulfide 3-7; SMILES NC(=O)CC[C@@H]1NC(=O)[C@@H](NC(=O)[C@H](CC(N)=O)NC(=O)[C@@H](N)Cc2ccc(O)cc2)CSSC[C@@H](C(=O)N[C@@H](CCC(=O)O)C(N)=O)NC(=O)[C@H](CCC(=O)O)NC(=O)CNC1=O)", "values": [{"measurement": "inhibition of RGS4 activity (rate of RGS stimulated Gαo GTP hydrolysis)", "setting": "[1]; 50 μM peptide in solution", "value": "33 ± 15", "unit": "%"}]}, {"compound": "KLc[CHGYC]H-NH2, S-S (disulfide) [compound 11]", "values": [{"measurement": "aggregation", "setting": "[4]; not evaluated in GAP assay for this reason", "value": "signs of aggregation"}]}, {"compound": "Ac-Val-Lys-c[Cys-Thr-Ser-Ile-Cys]-Glu-NH2, S-S (disulfide) [BR2]", "values": [{"measurement": "activity as RGS4 inhibitor", "setting": "[7]", "value": "inactive"}]}]}
